Test results published in ChEMBL document CHEMBL4414639, “Synthesis, Pharmacological Characterization, and Structure-Activity Relationships of Noncanonical Selective Agonists for α7 nAChRs” (J Med Chem, 2019).
Calls of active or inactive are those of the source. No cut-off for these calls is given here.

Tests used:
[1] = target: T1, Neuronal acetylcholine receptor subunit alpha-7 (Homo sapiens, UniProt P36544); experiment: Agonist activity at human alpha7 nAChR expressed in Xenopus laevis oocytes assessed as increase in channel currents at 30 uM at -60 mV holding potential followed washout for 211 sec and then 60 uM of Ach was applied by two electrode voltage clamp assay
T1 sequence (P36544 whole entry): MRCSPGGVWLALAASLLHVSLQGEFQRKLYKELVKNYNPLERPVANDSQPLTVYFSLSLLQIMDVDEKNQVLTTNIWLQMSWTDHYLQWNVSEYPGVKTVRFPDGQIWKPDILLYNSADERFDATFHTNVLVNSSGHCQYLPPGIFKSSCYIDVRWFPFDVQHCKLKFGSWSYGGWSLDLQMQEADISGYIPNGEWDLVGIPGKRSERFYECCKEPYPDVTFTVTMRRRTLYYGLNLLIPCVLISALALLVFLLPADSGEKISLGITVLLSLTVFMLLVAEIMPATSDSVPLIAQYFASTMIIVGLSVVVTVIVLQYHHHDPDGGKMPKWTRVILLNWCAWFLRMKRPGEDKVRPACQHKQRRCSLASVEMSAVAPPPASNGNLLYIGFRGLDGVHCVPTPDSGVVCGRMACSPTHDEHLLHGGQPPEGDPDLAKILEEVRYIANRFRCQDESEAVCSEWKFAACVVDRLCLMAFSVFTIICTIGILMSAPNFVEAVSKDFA

[2] = target: T1, Neuronal acetylcholine receptor subunit alpha-7; experiment: Agonist activity at human alpha7 nAChR expressed in Xenopus laevis oocytes assessed as increase in channel currents at 30 uM at -60 mV holding potential by two electrode voltage clamp assay; format: cell-based
Procedure, shortened: (§1)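 Oocytes expressing human α7 nAChR (with human RIC-3 cDNA available), clamped at -60 mV in Ringer's pH 7.2 with 1 µM atropine, 2 mL/min flow. Drug applied 12 s, 211 s washout. Responses normalized to mean of two 60 µM ACh precontrol responses per oocyte. Data from six cells. Concentration-response data fit to the Hill equation. Sequence included 30 µM test compound, then 60 µM ACh, then 10 µM PNU-120596.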

[3] = target: T1, Neuronal acetylcholine receptor subunit alpha-7; experiment: Agonist activity at human alpha7 nAChR expressed in Xenopus laevis oocytes assessed as increase in channel currents at 30 uM at -60 mV holding potential in presence of 10 uM PNU-120596 by two electrode voltage clamp assay; format: cell-based
Procedure, shortened: as §1

[4] = target: T2, Neuronal acetylcholine receptor; alpha4/beta2 (Homo sapiens) (UniProt P17787+P43681); experiment: Antagonist activity at alpha4beta2 nAChR (unknown origin) transfected in HEK cells assessed as decrease in epibatidine-induced intracellular calcium release incubated for 30 mins by FRET assay
[5] = target: T2, Neuronal acetylcholine receptor; alpha4/beta2 (Homo sapiens); experiment: Agonist activity at human (alpha4)3 (beta2)2 nAChR expressed in Xenopus laevis oocytes assessed as increase in channel currents at 30 uM at -60 mV holding potential by two electrode voltage clamp assay; format: cell-based
Procedure, shortened: (§2)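 Two-electrode voltage clamp on oocytes at -60 mV in Ringer's (115 mM NaCl, 2.5 mM KCl, 1.8 mM CaCl2, 10 mM HEPES, 1 µM atropine, pH 7.2), 4 mL/min flow. Test compound applied 6 s, then 271 s washout. Normalized to mean of two ACh precontrols: 30 µM for α1β1εδ, 100 µM for α3β4, 100 µM for LS α4β2, 10 µM for HS α4β2.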

[6] = target: T1, Neuronal acetylcholine receptor subunit alpha-7; experiment: Inhibition of human alpha7 nAChR expressed in Xenopus laevis oocytes assessed as decrease in ACh-induced channel currents at -60 mV holding potential by two electrode voltage clamp assay; format: cell-based
Procedure, shortened: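 Human α7 nAChR in oocytes under two-electrode voltage clamp at -60 mV, Ringer's pH 7.2, 2 mL/min. Test compound applied 12 s with 211 s washout, then 60 µM ACh applied. ACh response normalized to the mean of two ACh precontrols per oocyte. Inhibition concentration-response curves from six cells, Hill equation fit.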

[7] = species on record: Mus musculus; experiment: Agonist activity at mouse alpha1beta1epsilondelta nAChR expressed in Xenopus laevis oocytes assessed as increase in channel currents at 30 uM at -60 mV holding potential by two electrode voltage clamp assay; format: cell-based
Procedure, shortened: as §2

[8] = target: T3, Neuronal acetylcholine receptor; alpha3/beta4 (Homo sapiens) (UniProt P30926+P32297); experiment: Agonist activity at human alpha3beta4 nAChR expressed in Xenopus laevis oocytes assessed as increase in channel currents at 30 uM at -60 mV holding potential by two electrode voltage clamp assay; format: cell-based
Procedure, shortened: as §2

[9] = target: T2, Neuronal acetylcholine receptor; alpha4/beta2 (Homo sapiens); experiment: Inhibition of human (alpha4)2 (beta2)3 nAChR expressed in Xenopus laevis oocytes assessed as increase in channel currents at 30 uM at -60 mV holding potential by two electrode voltage clamp assay; format: cell-based
[10] = species on record: Mus musculus; experiment: Inhibition of mouse alpha1beta1epsilondelta nAChR expressed in Xenopus laevis oocytes assessed as increase in channel currents at 30 uM at -60 mV holding potential by two electrode voltage clamp assay; format: cell-based
[11] = target: T1, Neuronal acetylcholine receptor subunit alpha-7; experiment: Agonist activity at human alpha7 nAChR expressed in Xenopus laevis oocytes assessed as increase in channel currents at -60 mV holding potential by two electrode voltage clamp assay relative Ach; format: cell-based
Procedure, shortened: as §1

[12] = target: T1, Neuronal acetylcholine receptor subunit alpha-7; experiment: Agonist activity at human alpha7 nAChR transfected in HEK cells assessed as increase in intracellular calcium release incubated for 30 mins in presence of PNU-120596 by FRET assay; format: cell-based
Procedure, shortened: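 HEK cell line stably expressing α7 nAChR and the CNiFER (TN-XXL) biosensor, grown in DMEM + 10% FBS, 1% glutamine, 37 °C, 6% CO2. Cells preincubated 30 min at 37 °C in aCSF containing 10 μM PNU-120596 (final). Agonist injected at 30 s. FRET ratio (527/485 nm) followed over 120 s at 37 °C, triplicate wells. EC50 from variable-slope sigmoidal fit of mean peak ratios, normalized to the 316 μM response.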

[13] = target: T2, Neuronal acetylcholine receptor; alpha4/beta2 (Homo sapiens); experiment: Agonist activity at human (alpha4)2 (beta2)3 nAChR expressed in Xenopus laevis oocytes assessed as increase in channel currents at 30 uM at -60 mV holding potential by two electrode voltage clamp assay; format: cell-based
Procedure, shortened: as §2

[14] = target: T4, 5-hydroxytryptamine receptor 3A (Homo sapiens) (UniProt P46098); experiment: Antagonist activity at 5HT3A (unknown origin) transfected in HEK cells assessed as decrease in agonist-induced intracellular calcium release incubated for 30 mins by FRET assay; format: cell-based
T4 sequence (whole entry): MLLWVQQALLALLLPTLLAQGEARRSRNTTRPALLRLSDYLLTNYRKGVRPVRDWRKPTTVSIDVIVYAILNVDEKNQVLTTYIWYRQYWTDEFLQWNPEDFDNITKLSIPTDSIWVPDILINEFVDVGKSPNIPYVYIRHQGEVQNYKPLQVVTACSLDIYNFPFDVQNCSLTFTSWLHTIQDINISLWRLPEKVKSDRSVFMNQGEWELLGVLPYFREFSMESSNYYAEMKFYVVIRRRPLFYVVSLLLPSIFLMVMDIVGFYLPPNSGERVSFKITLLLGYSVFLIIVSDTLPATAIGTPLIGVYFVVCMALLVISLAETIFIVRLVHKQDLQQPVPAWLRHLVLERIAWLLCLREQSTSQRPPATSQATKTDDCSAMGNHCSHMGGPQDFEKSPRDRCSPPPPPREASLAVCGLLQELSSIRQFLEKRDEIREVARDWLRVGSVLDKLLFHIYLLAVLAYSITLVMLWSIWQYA
Procedure, shortened: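 CNiFER HEK cell monolayers stably expressing the receptor. Test compound at three concentrations in aCSF, preincubated 30 min at 37 °C, 6% CO2, before agonist addition: epibatidine for α4β2, 5-HT for 5-HT3A. TN-XXL FRET ratio (527/485 nm) read over 120 s at 37 °C, agonist injected at 30 s, triplicate wells. Agonist EC50 shifts fitted. KA computed as [A]/(DR−1) (competitive) or [A]/(Δmax/Δ−1) (noncompetitive). At least three independent experiments. α4β2 stoichiometry not distinguished.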

[15] = target: T2, Neuronal acetylcholine receptor; alpha4/beta2 (Homo sapiens); experiment: Inhibition of human (alpha4)3 (beta2)2 nAChR expressed in Xenopus laevis oocytes assessed as increase in channel currents at 30 uM at -60 mV holding potential by two electrode voltage clamp assay; format: cell-based
[16] = target: T3, Neuronal acetylcholine receptor; alpha3/beta4 (Homo sapiens); experiment: Inhibition of human alpha3beta4 nAChR expressed in Xenopus laevis oocytes assessed as increase in channel currents at 30 uM at -60 mV holding potential by two electrode voltage clamp assay; format: cell-based
[17] = target: T1, Neuronal acetylcholine receptor subunit alpha-7; experiment: Agonist activity at alpha7 nAChR (unknown origin) transfected in HEK cells assessed as increase in intracellular calcium release incubated for 30 mins by FRET assay; format: cell-based
Procedure, shortened: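 Stable HEK cell line expressing α7 nAChR with TN-XXL FRET calcium biosensor (CNiFER), in DMEM with 10% FBS at 37 °C, 6% CO2. Cells preincubated 30 min at 37 °C in aCSF with PNU-120596 (10 µM final). FRET ratio (527/485 nm, 436 nm excitation) read at 37 °C over 120 s, agonist injected at 30 s, triplicate wells. EC50 from variable-slope sigmoidal fit of mean peak ratios, normalized to 316 µM response.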

SMILES	Ka [4]	EC50 [12]	Ka [14]	further results
COc1ccccc1-c1cc(N(Cc2ccccn2)Cc2ccccn2)ncn1	7.9 µM	140 nM	> 10 µM	Activity [1]: inactive; Activity [2]: Active; Activity [3]: Active; Activity [5]: inactive; IC50 [6]: 3500 nM; Activity [7]: inactive; Activity [8]: inactive; inhibition [9]: inactive; inhibition activity (active/inactive) [10]: Active; EC50 [11]: 3350 nM; Imax [11]: 0.89; Activity [13]: inactive; inhibition [15]: inactive; inhibition [16]: Active
COc1cccc(OC)c1-c1cc(N(Cc2ccccn2)Cc2ccccn2)nc(N)n1	7.1 µM	5400 nM	> 10 µM	
COc1ccc(-c2cc(N(Cc3ccccn3)Cc3ccccn3)nc(N)n2)c(OC)c1	2.5 µM		> 10 µM	EC50 [17]: 70 nM
COc1ccccc1-c1cc(N(Cc2ccccn2)Cc2ccccn2)nc(C(F)(F)F)n1	1.7 µM	530 nM	3.7 µM	
COc1ccccc1-c1cc(N(Cc2ccccn2)Cc2ccccn2)nc(N)n1	6.3 µM		> 10 µM	Activity [1]: inactive; Activity [2]: Active; EC50 [17]: 70 nM; Activity [5]: inactive; IC50 [6]: 370 nM; Activity [7]: inactive; Activity [8]: inactive; inhibition [9]: inactive; inhibition activity (active/inactive) [10]: Active; EC50 [11]: 350 nM; Imax [11]: 0.98; Activity [13]: inactive; inhibition [15]: inactive; inhibition [16]: Active
COc1ncccc1-c1cc(N(Cc2ccccn2)Cc2ccccn2)nc(N)n1	> 10 µM	230 nM	> 10 µM	
Nc1nc(-c2ccsc2)cc(N(Cc2ccccn2)Cc2ccccn2)n1	> 10 µM		> 10 µM	EC50 [17]: 500 nM
CSc1nc(-c2ccsc2)cc(N(Cc2ccccn2)Cc2ccccn2)n1	3.4 µM	1800 nM	2.2 µM	
COc1ccccc1-c1cc(N(Cc2ccccn2)Cc2ccccn2)nc(S(C)(=O)=O)n1	7.2 µM	690 nM	> 10 µM	
COc1ccccc1-c1cc(N(Cc2ccccn2)Cc2ccccn2)nc(SC)n1	1.1 µM	110 nM	2.8 µM	
COc1ccc(-c2cc(N(Cc3ccccn3)Cc3ccccn3)ncn2)c(F)c1	3 µM	69 nM	5.4 µM	Activity [1]: inactive; Activity [2]: Active; Activity [3]: Active; Activity [5]: inactive; IC50 [6]: 1300 nM; Activity [7]: inactive; Activity [8]: inactive; inhibition [9]: inactive; inhibition activity (active/inactive) [10]: Active; EC50 [11]: 600 nM; Imax [11]: 0.53; Activity [13]: inactive; inhibition [15]: inactive; inhibition [16]: Active
Nc1nc(-c2ccccc2Cl)cc(N(Cc2ccccn2)Cc2ccccn2)n1	3.4 µM	160 nM	> 10 µM	
CC(C)COc1ccccc1-c1cc(N(Cc2ccccn2)Cc2ccccn2)nc(N)n1	1.3 µM	1600 nM	5.5 µM	
COc1ccccc1-c1cc(N(Cc2ccccc2)Cc2ccccn2)nc(N)n1	1.3 µM	> 13300 nM	4.1 µM	
FC(F)(F)c1nc(-c2ccsc2)cc(N(Cc2ccccn2)Cc2ccccn2)n1	0.96 µM	2500 nM	3.6 µM	
Fc1ccccc1-c1cc(N(Cc2ccccn2)Cc2ccccn2)ncn1	5.6 µM	360 nM	8.4 µM	
c1ccc(CN(Cc2ccccn2)c2cc(-c3ccsc3)ncn2)nc1	> 10 µM	2100 nM	> 10 µM	
COc1cc(F)ccc1-c1cc(N(Cc2ccccn2)Cc2ccccn2)nc(N)n1	4.8 µM	120 nM	> 10 µM	
c1ccc(CN(Cc2ccccn2)c2cc(N3CCOCC3)ncn2)nc1	> 10 µM	> 13300 nM	> 10 µM	
COc1ccc(-c2cc(N(Cc3ccccn3)Cc3ccccn3)nc(N)n2)c(F)c1	3.2 µM	30 nM	5.3 µM	Activity [1]: inactive; Activity [2]: Active; Activity [3]: Active; Activity [5]: inactive; IC50 [6]: 470 nM; Activity [7]: inactive; Activity [8]: inactive; inhibition [9]: inactive; inhibition activity (active/inactive) [10]: Active; EC50 [11]: 110 nM; Imax [11]: 0.84; Activity [13]: inactive; inhibition [15]: inactive; inhibition [16]: Active
CSc1ccccc1-c1cc(N(Cc2ccccn2)Cc2ccccn2)nc(N)n1	4.3 µM	240 nM	> 10 µM	
COc1ccccc1-c1cc(N(Cc2ccccn2)Cc2ccccn2)nc([S+](C)[O-])n1 (centres undefined)	> 10 µM	920 nM	> 10 µM	
CC(C)Oc1ccccc1-c1cc(N(Cc2ccccn2)Cc2ccccn2)nc(N)n1	1.5 µM	890 nM	> 10 µM	
